≈ marks a conversion by molar mass, not a printed value.
Assays:
[1] = Association constant to Ac2-L-Lys-D-Ala-D-Ala determined at pH 9; Value ranges from (9.5E4-3.5E5)
Enterococcus faecalis = test: Minimum inhibitory concentration against Enterococcus faecalis ATCC 7080; format: functional
How it was run: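 Microbroth dilution MIC (µg/mL), final inoculum 10^4 cfu/mL, incubated 24 h at 37 °C in air.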

Staphylococcus aureus = test: Minimum inhibitory concentration against Staphylococcus aureus L 165; format: functional
How it was run: (§1)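 MIC (µg/mL) by microbroth dilution in Iso-Sensitest broth; final inoculum 10^4 cfu/mL; 24 h at 37 °C in air.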

Streptococcus pyogenes [2] = test: Efficacy of compound administered perorally against Streptococcus pyogenes L 49 Septicemia in mouse; format: functional; details: po
How it was run: (§2)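 Mice were infected intraperitoneally with about 10^5 Strep. pyogenes L 49 cells, about 100 times the 50% lethal dose. Groups of 5–8 mice were treated once right after challenge, by the route stated in the line. ED50 (mg/kg) was derived from percentage survival at each dose on day 7 (Spearman-Kärber).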

Streptococcus pyogenes [3] = test: Efficacy of compound administered subcutaneously against Streptococcus pyogenes L 49 Septicemia in mouse; format: functional; details: sc; how it was run: as §2
[4] = system: Staphylococcus epidermidis; test: Minimum inhibitory concentration against Staphylococcus epidermidis ATCC 12228; format: functional; how it was run: as §1
Streptococcus pneumoniae = test: Minimum inhibitory concentration against Streptococcus pneumoniae L 44; format: functional
How it was run: (§3)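 MIC (µg/mL) by microbroth dilution in Todd-Hewitt broth, final inoculum 10^4 cfu/mL, incubated 24 h at 37 °C in air.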

[5] = system: Staphylococcus haemolyticus; test: Minimum inhibitory concentration against Staphylococcus haemolyticus L 602; format: functional; how it was run: as §1
Streptococcus pyogenes [6] = test: Minimum inhibitory concentration against Streptococcus pyogenes L 49; format: functional; how it was run: as §3
Escherichia coli = test: Minimum inhibitory concentration against Escherichia coli L 47; format: functional; how it was run: as §1
Proteus vulgaris = test: Minimum inhibitory concentration against Proteus vulgaris ATCC 881; format: functional; how it was run: as §1
Pseudomonas aeruginosa = test: Minimum inhibitory concentration against Pseudomonas aeruginosa ATCC 10145; format: functional; how it was run: as §1

SMILES | Ka [1] | MIC (Enterococcus faecalis) | MIC (Staphylococcus aureus) | ED50 (Streptococcus pyogenes [2]) | ED50 (Streptococcus pyogenes [3]) | MIC [4] | MIC (Streptococcus pneumoniae) | MIC [5] | MIC (Streptococcus pyogenes [6]) | MIC (Escherichia coli) | MIC (Proteus vulgaris) | MIC (Pseudomonas aeruginosa)
CC(=O)N[C@@H]1[C@H](O[C@@H]2c3ccc(c(Cl)c3)Oc3cc4cc(c3O[C@@H]3O[C@@H](CO)[C@@H](O)[C@H](O)[C@@H]3NC(=O)CCCCCCC(C)C)Oc3ccc(cc3Cl)C[C@H]3NC(=O)[C@H](N)c5ccc(O)c(c5)Oc5cc(O)cc(c5)[C@H](NC3=O)C(=O)N[C@H]4C(=O)N[C@H]3C(=O)N[C@@H]2C(=O)N[C@H](C(=O)NCCCN2CCCCN(CCCN)CCCC2)c2cc(O)cc(O[C@H]4O[C@H](CO)[C@@H](O)[C@@H](O)[C@@H]4O)c2-c2cc3ccc2O)O[C@@H](CO)[C@@H](O)[C@@H]1O | 350000 M⁻¹ | 0.125 µg/mL (≈ 0.059 µM) | 0.25 µg/mL (≈ 0.118 µM) | 60 mg/kg | 0.06 mg/kg | 0.063 µg/mL (≈ 0.0297 µM) | 0.125 µg/mL (≈ 0.059 µM) | 0.125 µg/mL (≈ 0.059 µM) | 0.063 µg/mL (≈ 0.0297 µM) |  |  | 
CC(=O)N[C@@H]1[C@H](O[C@@H]2c3ccc(c(Cl)c3)Oc3cc4cc(c3O[C@@H]3O[C@@H](CO)[C@@H](O)[C@H](O)[C@@H]3NC(=O)CCCCCCC(C)C)Oc3ccc(cc3Cl)C[C@H]3NC(=O)[C@H](N)c5ccc(O)c(c5)Oc5cc(O)cc(c5)[C@H](NC3=O)C(=O)N[C@H]4C(=O)N[C@H]3C(=O)N[C@@H]2C(=O)N[C@H](C(=O)NCCCNCCNCCCN)c2cc(O)cc(O[C@H]4O[C@H](CO)[C@@H](O)[C@@H](O)[C@@H]4O)c2-c2cc3ccc2O)O[C@@H](CO)[C@@H](O)[C@@H]1O | 350000 M⁻¹ | 0.125 µg/mL (≈ 0.0614 µM) | 0.25 µg/mL (≈ 0.123 µM) |  |  | 0.125 µg/mL (≈ 0.0614 µM) | 0.125 µg/mL (≈ 0.0614 µM) | 0.125 µg/mL (≈ 0.0614 µM) | 0.063 µg/mL (≈ 0.0309 µM) |  |  | 
CN(C)CCCN1CCCCN(C(=O)[C@H]2NC(=O)[C@H]3NC(=O)[C@H](NC(=O)[C@@H]4NC(=O)[C@H]5NC(=O)[C@@H](Cc6ccc(c(Cl)c6)Oc6cc4cc(c6O)Oc4ccc(cc4Cl)[C@H]3O)NC(=O)[C@H](N)c3ccc(O)c(c3)Oc3cc(O)cc5c3)c3ccc(O)c(c3)-c3c(O)cc(O)cc32)CCCC1 |  | 0.125 µg/mL (≈ 0.0888 µM) | 0.063 µg/mL (≈ 0.0447 µM) |  |  | 0.063 µg/mL (≈ 0.0447 µM) | 0.125 µg/mL (≈ 0.0888 µM) |  | 0.063 µg/mL (≈ 0.0447 µM) | 8 µg/mL (≈ 5.68 µM) | 128 µg/mL (≈ 90.9 µM) | 32 µg/mL (≈ 22.7 µM)
CC(=O)N[C@@H]1[C@H](O[C@@H]2c3ccc(c(Cl)c3)Oc3cc4cc(c3O[C@@H]3O[C@@H](CO)[C@@H](O)[C@H](O)[C@@H]3NC(=O)CCCCCCC(C)C)Oc3ccc(cc3Cl)C[C@H]3NC(=O)[C@H](N)c5ccc(O)c(c5)Oc5cc(O)cc(c5)[C@H](NC3=O)C(=O)N[C@H]4C(=O)N[C@H]3C(=O)N[C@@H]2C(=O)N[C@H](C(=O)NCCCN(CCCN)CCCN)c2cc(O)cc(O[C@H]4O[C@H](CO)[C@@H](O)[C@@H](O)[C@@H]4O)c2-c2cc3ccc2O)O[C@@H](CO)[C@@H](O)[C@@H]1O | 350000 M⁻¹ | 0.125 µg/mL (≈ 0.061 µM) | 0.125 µg/mL (≈ 0.061 µM) |  |  | 0.125 µg/mL (≈ 0.061 µM) | 0.063 µg/mL (≈ 0.0307 µM) | 2 µg/mL (≈ 0.976 µM) | 0.063 µg/mL (≈ 0.0307 µM) |  |  | 
CCN(CC)CCN(CCCN)CCCNC(=O)[C@H]1NC(=O)[C@H]2NC(=O)[C@H](NC(=O)[C@@H]3NC(=O)[C@H]4NC(=O)[C@@H](Cc5ccc(c(Cl)c5)Oc5cc3cc(c5O)Oc3ccc(cc3Cl)[C@H]2O)NC(=O)[C@H](N)c2ccc(O)c(c2)Oc2cc(O)cc4c2)c2ccc(O)c(c2)-c2c(O)cc(O)cc21 |  | 0.125 µg/mL (≈ 0.0886 µM) | 0.125 µg/mL (≈ 0.0886 µM) |  |  | 0.032 µg/mL (≈ 0.0227 µM) | 0.125 µg/mL (≈ 0.0886 µM) | 0.125 µg/mL (≈ 0.0886 µM) | 0.125 µg/mL (≈ 0.0886 µM) | 32 µg/mL (≈ 22.7 µM) | > 128 µg/mL | 128 µg/mL (≈ 90.7 µM)
N[C@H]1C(=O)N[C@@H]2Cc3ccc(c(Cl)c3)Oc3cc4cc(c3O)Oc3ccc(cc3Cl)[C@@H](O)[C@@H]3NC(=O)[C@H](NC(=O)[C@@H]4NC(=O)[C@@H](NC2=O)c2cc(O)cc(c2)Oc2cc1ccc2O)c1ccc(O)c(c1)-c1c(O)cc(O)cc1[C@@H](C(=O)N1CCNCCNCCNCCNCCNCC1)NC3=O |  | 0.5 µg/mL (≈ 0.347 µM) | 0.125 µg/mL (≈ 0.0868 µM) |  |  | 0.125 µg/mL (≈ 0.0868 µM) | 0.25 µg/mL (≈ 0.174 µM) | 1 µg/mL (≈ 0.695 µM) | 0.25 µg/mL (≈ 0.174 µM) | > 128 µg/mL | > 128 µg/mL | > 128 µg/mL
